According to publication PMC9126795 (eBioMedicine, 2022):

Assays:
[1] = tested on: patients with HCV and HBV liver cirrhosis; test: Ishak; assay type: in vivo, human
Summary of the method: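 Liver biopsies were taken at screening (baseline) and within 2 weeks of the final dose of 280 mg/m²/4 h IV twice weekly for 12 weeks. Three independent pathologists scored slides blinded, using Knodell scoring and Ishak-modified HAI for necroinflammation and fibrosis stage. Thirteen of 15 patients were evaluable; one was excluded for poor sample quality and one discontinued.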

[2] = tested on: patients with HCV and HBV liver cirrhosis; test: Child-Pugh; assay type: in vivo, human; details: 12 weeks after PRI-724 administration
Summary of the method: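 Patients with HCV- or HBV-induced cirrhosis (Child–Pugh A or B) received the test compound at 280 mg/m² by 4 h IV infusion twice weekly for 12 weeks. Child–Pugh class and score were assessed at baseline and 12 weeks post-treatment. Fourteen patients were analysed, with one who discontinued excluded.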

[3] = tested on: patients with HCV and HBV liver cirrhosis; test: Liver stiffness measure; assay type: in vivo, human; details: 12 weeks
Summary of the method: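 Liver stiffness was measured by FibroScan at baseline and 12 weeks post-treatment in cirrhosis patients. Dosing was 280 mg/m² test compound by 4 h IV infusion twice weekly for 12 weeks. Thirteen patients were analysed, and the change relative to baseline was computed, including the ≥10% decrease subset among Child–Pugh B patients.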

[4] = tested on: patients with HCV and HBV liver cirrhosis; test: Collagen proportionate area; assay type: in vivo, human; details: baseline vs 12 weeks after PRI-724 administration, 280 mg/m^2/4 h
[5] = tested on: patients with HCV and HBV liver cirrhosis; test: Serum fibrosis markers; assay type: in vivo, human; details: before vs 12 weeks after PRI-724 administration
Summary of the method: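 As an exploratory endpoint, serum hyaluronic acid and type IV collagen type S were measured before and 12 weeks after a course of 280 mg/m² test compound (4 h IV infusion, twice weekly, 12 weeks). Subjects were patients with HCV/HBV cirrhosis, and mean levels were compared.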

[6] = tested on: patients with HCV and HBV liver cirrhosis; test: FIB-4 index, post-hoc analysis; assay type: in vivo, human; details: before and after administration
Summary of the method: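 This post-hoc analysis covered HCV/HBV cirrhosis patients given 280 mg/m² of the test compound by 4 h IV infusion twice weekly for 12 weeks. FIB-4 index was calculated before and after administration.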

[7] = tested on: patients with HCV and HBV liver cirrhosis; test: Serum ALB, PT and TBIL; assay type: in vivo, human; details: 14 patients
[8] = tested on: murine models of liver fibrosis; details: due to hepatic stellate cell inactivation and macrophage migration; cited from earlier work
[9] = 280mg/m^2/4 h, 12 weeks, 13 patients

## PRI-724
[1]; [9]
  Patients with change in Fibrosis score from baseline of 0: 6
  Patients with change in Fibrosis score from baseline of 1: 3
  Patients with change in Fibrosis score from baseline of 2: 1
  Patients with change in Fibrosis score from baseline of -1: 1
  Patients with change in Fibrosis score from baseline of -2: 2
  Patients with change in Necroinflammatory score from baseline of 0: 5
  Patients with change in Necroinflammatory score from baseline of 1: 2
  Patients with change in Necroinflammatory score from baseline of 2: 2
  Patients with change in Necroinflammatory score from baseline of -1: 2
  Patients with change in Necroinflammatory score from baseline of -2: 2
[1]; after 12-week PRI-724 administration
  Mean activity score: No change was observed
[2]
  Change of CP class in the seven patients with CP class B at baseline: two improved to class A, four remained unchanged, and one worsened
[3]
  Patients with CP class B whose LSM decreased by ≥10% relative to baseline: four of six patients
[4]
  Collagen proportionate area of the whole liver tissue: no statistically significant change was observed
[5]
  Serum M2BPGi, mean level: lower relative to baseline levels but not statistically significant
  Serum hyaluronic acid, mean level: no difference in mean levels
  Serum procollagen III peptide, mean level: lower relative to baseline levels but not statistically significant
  Serum type IV collagen type S, mean level: no difference in mean levels
[6]
  FIB-4 index: statistically significant decrease
[7]
  Serum ALB level: improved from baseline at some time after PRI-724 administration
  Serum TBIL level: improved from baseline at some time after PRI-724 administration
[8]
  Anti-fibrotic effect: exhibits anti-fibrotic effects
